From ChEMBL document CHEMBL1146898, “Synthesis and immunostimulatory activity of 8-substituted amino 9-benzyladenines as potent Toll-like receptor 7 agonists” (Bioorg Med Chem Lett, 2006) come the findings set out here.

By EC50 is commonly meant the midpoint of the concentration-response curve. Lower therefore signals a more potent agent.

Calls of active or inactive are those of the source. No cut-off for these calls is given here.

Assay [1] has as its system PBMC. Briefly: Induction of IFNalpha production in human PBMC at 1 uM. In kind it is functional. The procedure, abridged:
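Donor PBMC from blood bank isolated over Ficoll-Hypaque and kept in RPMI 1640 with 10% FBS, L-glutamine and penicillin/streptomycin. 10⁶ cells/well were stimulated with compound at single final concentration for 24 h (37 °C, 5% CO₂). Supernatant IFN-α was measured by Luminex multicytokine bead kit. Values are a composite across several healthy donors.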

For assay [2], the system named is PBMC. Kind of assay: Induction of IFNalpha production in human PBMC. In kind it is functional, cell-based. The method in brief:
(§1)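 Ficoll-Hypaque-isolated human PBMC were held in RPMI 1640 with 10% FBS, L-glutamine and pen/strep, 10⁶ cells/well. They were treated for 24 h with a compound dilution series going down to 10 nM. Supernatant IFN-α was read by Luminex bead assay. Data are a composite of three donors. EC₅₀ came from non-linear regression curve fit.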

Assay [3] deals with PBMC. Kind of assay: Maximal IFNalpha production in human PBMC at 10 uM. In kind it is functional. The method in brief:
as §1

Assay [4] deals with Macrophage. Kind of assay: Induction of TNFalpha production in macrophages of TLR7 knockout mouse. Type of assay: functional, cell-based.
Assay [5] deals with Macrophage. Kind of assay: Induction of IL6 production in macrophages of TLR7 knockout mouse. Type of assay: functional, cell-based.
Assay [6] relates to Macrophage. Briefly: Induction of IL12 production in macrophages of TLR7 knockout mouse. In kind it is functional, cell-based.

On to `CCCNc1nc2c(N)nc(OCCOC)nc2n1Cc1ccccc1`, for which the Activity in the assay on PBMC [1] was 8.8 pg/mL.
As for `COCCOc1nc(N)c2nc(NCCCO)n(Cc3ccccc3)c2n1`, the Activity in the assay on PBMC [1] amounted to 113.18 pg/mL; in the assay with PBMC [3] it was 206 pg/mL. Further, the EC50 with PBMC [2] was found to be 3.2 µM. Further, the result in the assay on Macrophage [4], in the assay with Macrophage [5] and in the assay on Macrophage [6] was inactive.
`COCCOc1nc(N)c2nc(NCCc3ccccc3)n(Cc3ccccc3)c2n1` displayed an Activity in the assay with PBMC [1] of 1.33 pg/mL.
As for `COCCOc1nc(N)c2nc(NCCO)n(Cc3ccccc3)c2n1`, the Activity in the assay on PBMC [1] came to 99.21 pg/mL; in the assay on PBMC [3], 168 pg/mL. The same compound yielded an EC50 with PBMC [2] of 5.33 µM. The result with Macrophage [4], in the assay on Macrophage [5] and with Macrophage [6] was inactive.
Turning to `CCCCNc1nc2c(N)nc(OCCOC)nc2n1Cc1ccccc1`, the Activity in the assay with PBMC [1] was determined as 0.73 pg/mL.
In the case of `COCCOc1nc(N)c2nc(NCCN3CCOCC3)n(Cc3ccccc3)c2n1`, the Activity in the assay on PBMC [1] came out at 110.48 pg/mL; in the assay on PBMC [3], 176 pg/mL. In the assay with PBMC [2], this compound displayed an EC50 of 0.79 µM. The result in the assay on Macrophage [4], with Macrophage [5] and with Macrophage [6] was inactive.
Consider `CCNc1nc2c(N)nc(OCCOC)nc2n1Cc1ccccc1`, for which the Activity worked out at 80.3 pg/mL with PBMC [1] and 141 pg/mL in the assay on PBMC [3]. The response in the assay on PBMC [2] was half-maximal at 4.42 µM (EC50). In addition, the result in the assay on Macrophage [4], with Macrophage [5] and with Macrophage [6] was inactive.
On to `COCCOc1nc(N)c2nc(N(CCO)CCO)n(Cc3ccccc3)c2n1`, for which the Activity in the assay on PBMC [1] came out at 0.82 pg/mL.
Take `COCCOc1nc(N)c2nc(N3CCOCC3)n(Cc3ccccc3)c2n1`: the Activity in the assay on PBMC [1] was found to be 0.41 pg/mL.
`COCCOc1nc(N)c2nc(NN)n(Cc3ccccc3)c2n1`: in the assay on PBMC [1], the Activity came out at 0.21 pg/mL.
In the assay with PBMC [1], `CCOC(=O)Nc1nc2c(N)nc(OCCOC)nc2n1Cc1ccccc1` showed an Activity of 1.03 pg/mL.
In the assay with PBMC [2], `COCCOc1nc(N)c2nc(N)n(Cc3ccccc3)c2n1` had an EC50 above 10 µM. The Activity in the assay on PBMC [3] was found to be 132 pg/mL.
Take `COCCOc1nc(N)c2[nH]c(=O)n(Cc3ccccc3)c2n1`: the Activity is 418 pg/mL with PBMC [1] and 220 pg/mL in the assay with PBMC [3]. Moreover, the EC50 in the assay on PBMC [2] was found to be 0.14 µM.
